Results reported in article PMC6609548 (British Journal of Pharmacology, 2019).

Columns and labels:
[1] = test system: GABAergic eIPSCs in dentate gyrus granule cells; test: Evoked GABAergic postsynaptic currents; type: cell-based, mice; settings: for suppression of eIPSCs amplitude to: n = 5
Method in brief: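 Hippocampal slices (coronal) from 3–4-week-old ICR outbred mice of both sexes, recovered ≥1 hr at room temperature and superfused with oxygenated aCSF at 32–34°C. Whole-cell recordings from dentate granule cells at Vh 0 mV. eIPSCs were evoked every 10 s from a theta-glass electrode placed 100–200 μm away. Protocol: 20–30 control events, then test compound in aCSF for 5–10 min, perfusate illuminated at 365 nm then 455 nm for 3–5 min each.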

[2] = target: α1/β2/γ2 GABAA receptors (Homo sapiens, UniProt P14867+P18507+P47870); test: Whole-cell patch-clamp on CHO cells expressing heteromeric GABAA receptors; type: cell-based; settings: for decrease of currents induced by GABA (ramp protocol): 50 μM Azo-NZ1, 5 μM GABA, n = 5; for decrease of currents induced by GABA (ramp protocol) / decrease of amplitude of GABA-induced currents: visible light; for decrease of amplitude of GABA-induced currents: 70 μM Azo-NZ1, 5 μM GABA
Chain of α1/β2/γ2 GABAA receptors (P14867 28-456): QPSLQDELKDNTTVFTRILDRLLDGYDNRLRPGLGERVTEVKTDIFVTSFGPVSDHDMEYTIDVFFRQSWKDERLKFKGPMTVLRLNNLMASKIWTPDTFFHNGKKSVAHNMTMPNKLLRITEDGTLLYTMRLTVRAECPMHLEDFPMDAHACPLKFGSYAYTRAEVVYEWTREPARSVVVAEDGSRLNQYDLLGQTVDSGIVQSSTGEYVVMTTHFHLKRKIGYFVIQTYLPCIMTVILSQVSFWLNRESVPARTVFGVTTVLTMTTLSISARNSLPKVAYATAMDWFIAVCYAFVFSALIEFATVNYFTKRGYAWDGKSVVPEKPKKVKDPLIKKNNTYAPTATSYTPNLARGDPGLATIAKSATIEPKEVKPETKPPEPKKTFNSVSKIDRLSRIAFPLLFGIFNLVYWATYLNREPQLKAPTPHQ
Chain of α1/β2/γ2 GABAA receptors (P47870 25-512 limits assumed): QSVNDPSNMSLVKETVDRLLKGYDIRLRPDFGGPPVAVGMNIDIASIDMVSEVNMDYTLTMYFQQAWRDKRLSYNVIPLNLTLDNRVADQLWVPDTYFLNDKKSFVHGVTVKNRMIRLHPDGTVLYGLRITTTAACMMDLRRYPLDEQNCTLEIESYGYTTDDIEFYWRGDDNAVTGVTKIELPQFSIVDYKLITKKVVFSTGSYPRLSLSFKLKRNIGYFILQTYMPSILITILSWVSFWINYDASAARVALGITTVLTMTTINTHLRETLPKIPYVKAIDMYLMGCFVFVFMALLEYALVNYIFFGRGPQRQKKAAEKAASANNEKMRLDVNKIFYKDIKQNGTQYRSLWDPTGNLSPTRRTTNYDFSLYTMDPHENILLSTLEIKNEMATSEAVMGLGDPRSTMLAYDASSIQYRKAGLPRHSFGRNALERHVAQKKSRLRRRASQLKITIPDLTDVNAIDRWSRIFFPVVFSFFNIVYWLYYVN
Chain of α1/β2/γ2 GABAA receptors (P18507 40-467 isoform P18507-1 limits assumed): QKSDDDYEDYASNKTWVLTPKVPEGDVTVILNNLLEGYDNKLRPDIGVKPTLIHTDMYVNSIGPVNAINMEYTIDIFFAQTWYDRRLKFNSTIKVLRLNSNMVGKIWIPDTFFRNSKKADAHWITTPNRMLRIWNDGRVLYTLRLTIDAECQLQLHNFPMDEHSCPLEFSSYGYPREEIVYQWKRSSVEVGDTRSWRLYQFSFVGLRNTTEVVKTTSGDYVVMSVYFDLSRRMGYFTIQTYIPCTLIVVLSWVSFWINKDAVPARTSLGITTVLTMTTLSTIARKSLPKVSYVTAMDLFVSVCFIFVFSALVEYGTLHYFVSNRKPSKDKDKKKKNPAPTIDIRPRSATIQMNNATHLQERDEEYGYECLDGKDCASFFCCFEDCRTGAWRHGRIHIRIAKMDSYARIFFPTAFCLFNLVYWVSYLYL

[3] = target: ρ1 GABAC receptors (Homo sapiens, UniProt P24046); test: Whole-cell patch-clamp on CHO cells expressing homomeric ρ1 GABAC receptors; type: cell-based; settings: visible and UV light
Chain of ρ1 GABAC receptors (P24046 22-479): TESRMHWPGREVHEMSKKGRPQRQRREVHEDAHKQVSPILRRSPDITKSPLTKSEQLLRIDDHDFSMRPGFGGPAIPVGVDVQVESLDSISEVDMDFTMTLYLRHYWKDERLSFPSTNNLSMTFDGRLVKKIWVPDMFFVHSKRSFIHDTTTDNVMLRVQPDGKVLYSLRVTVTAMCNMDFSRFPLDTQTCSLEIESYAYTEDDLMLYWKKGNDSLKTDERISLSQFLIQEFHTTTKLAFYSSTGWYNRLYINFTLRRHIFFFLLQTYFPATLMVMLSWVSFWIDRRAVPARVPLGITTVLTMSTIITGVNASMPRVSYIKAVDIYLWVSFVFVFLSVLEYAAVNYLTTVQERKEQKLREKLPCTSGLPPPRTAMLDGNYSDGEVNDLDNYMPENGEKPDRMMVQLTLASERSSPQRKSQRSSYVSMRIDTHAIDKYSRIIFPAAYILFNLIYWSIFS

[4] = target: ρ2 GABAC receptors (Homo sapiens, UniProt P28476); test: Whole-cell patch-clamp on CHO cells expressing homomeric ρ2 GABAC receptors; type: cell-based
Chain of ρ2 GABAC receptors (P28476 21-465): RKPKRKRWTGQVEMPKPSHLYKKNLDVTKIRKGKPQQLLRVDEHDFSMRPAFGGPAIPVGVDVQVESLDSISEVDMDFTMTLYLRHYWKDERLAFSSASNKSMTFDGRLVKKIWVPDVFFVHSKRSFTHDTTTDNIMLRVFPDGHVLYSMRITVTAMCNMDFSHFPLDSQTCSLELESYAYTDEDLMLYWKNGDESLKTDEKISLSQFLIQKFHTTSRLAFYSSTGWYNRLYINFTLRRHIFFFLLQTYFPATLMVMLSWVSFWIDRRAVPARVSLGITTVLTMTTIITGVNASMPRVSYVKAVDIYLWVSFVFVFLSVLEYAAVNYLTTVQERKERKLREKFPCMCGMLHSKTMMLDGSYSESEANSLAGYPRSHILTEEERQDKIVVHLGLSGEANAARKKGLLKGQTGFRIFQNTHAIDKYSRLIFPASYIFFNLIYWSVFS
Method in brief: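 ρ2 receptors were expressed in CHO-K1 cells by cDNA transfection with GFP; whole-cell recordings were made 24–72 hr later at 20–25°C using fast solution exchange. […] Test compound inhibition of GABA-evoked currents was measured at Vh −30 and +30 mV and normalised to the current just before compound application; mean ± SEM.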

[5] = target: GABA ρ1 P2′S receptors (Homo sapiens, UniProt P24046, P315S); test: Whole-cell patch-clamp on CHO cells expressing mutant ρ1 P2′S receptors; type: cell-based; settings: 100 μM Azo-NZ1, 10 μM GABA, visible light
Chain of GABA ρ1 P2′S receptors (P24046 22-479 P315S): as the sequence (P24046 22-479) above, with P294S counted along it

[6] = target: ρ2 mutant S2′G receptors (Homo sapiens, UniProt P28476, S295G); test: Whole-cell patch-clamp on CHO cells expressing mutant ρ2 S2′G receptors; type: cell-based
Chain of ρ2 mutant S2′G receptors (P28476 21-465 S295G): as the sequence (P28476 21-465) above, with S275G counted along it
Method in brief: (§1)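 CHO-K1 cells were transfected (Lipofectamine) with receptor subunit cDNA plus GFP; fluorescent cells were recorded whole-cell 24–72 hr later at 20–25°C. External HEPES-buffered saline at pH 7.4; KCl-based pipette solution at pH 7.3. Agonist and test compound were co-applied by a fast three-tube system at Vh −30/+30 mV or on a −60 to +60 mV ramp. UV came from a 365 nm LED (0.6 mW·mm−2). Cells with input resistance <150 MOhm or >30% run-down were excluded.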

[7] = target: T1, α1 glycine receptors (Homo sapiens, UniProt P23415); test: Whole-cell patch-clamp on CHO cells expressing α1 glycine receptors; type: cell-based; settings: 50 μM, glycine 30 μM, Vh −30 mV
T1 sequence (P23415 29-457): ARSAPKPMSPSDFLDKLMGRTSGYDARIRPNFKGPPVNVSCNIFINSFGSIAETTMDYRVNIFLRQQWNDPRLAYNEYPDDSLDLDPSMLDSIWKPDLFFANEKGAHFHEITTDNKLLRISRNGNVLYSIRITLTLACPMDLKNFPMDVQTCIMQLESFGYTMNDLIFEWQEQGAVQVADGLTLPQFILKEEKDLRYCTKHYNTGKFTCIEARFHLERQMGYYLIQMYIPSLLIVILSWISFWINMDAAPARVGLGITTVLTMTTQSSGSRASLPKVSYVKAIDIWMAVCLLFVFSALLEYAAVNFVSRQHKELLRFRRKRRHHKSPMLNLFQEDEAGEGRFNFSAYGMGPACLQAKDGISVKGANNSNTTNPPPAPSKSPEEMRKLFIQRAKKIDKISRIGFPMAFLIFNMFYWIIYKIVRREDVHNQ
Method in brief: as §1

[8] = target: T2, α2 glycine receptors (Homo sapiens, UniProt P23416); test: Whole-cell patch-clamp on CHO cells expressing α2 glycine receptors; type: cell-based; settings: 50 μM, glycine 30 μM, Vh −30 mV, n = 10
T2 sequence (P23416 28-452): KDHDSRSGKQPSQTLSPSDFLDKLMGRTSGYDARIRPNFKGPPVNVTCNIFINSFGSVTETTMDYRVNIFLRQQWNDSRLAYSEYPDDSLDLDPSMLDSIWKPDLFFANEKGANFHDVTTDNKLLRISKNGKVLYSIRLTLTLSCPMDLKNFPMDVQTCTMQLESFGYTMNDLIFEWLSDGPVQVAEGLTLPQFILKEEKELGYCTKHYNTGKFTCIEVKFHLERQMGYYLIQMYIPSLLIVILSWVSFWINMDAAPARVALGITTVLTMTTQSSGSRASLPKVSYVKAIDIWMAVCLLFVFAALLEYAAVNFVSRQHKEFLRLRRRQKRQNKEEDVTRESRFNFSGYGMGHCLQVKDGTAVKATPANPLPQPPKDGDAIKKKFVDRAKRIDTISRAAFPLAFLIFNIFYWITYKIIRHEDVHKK
Method in brief: as §1

[9] = target: T3, 5‐HT3A receptors (Homo sapiens, UniProt P46098); test: Whole-cell patch-clamp on CHO cells expressing homomeric 5HT3A receptors; type: cell-based; settings: trans or cis‐configuration
T3 sequence (P46098 24-478): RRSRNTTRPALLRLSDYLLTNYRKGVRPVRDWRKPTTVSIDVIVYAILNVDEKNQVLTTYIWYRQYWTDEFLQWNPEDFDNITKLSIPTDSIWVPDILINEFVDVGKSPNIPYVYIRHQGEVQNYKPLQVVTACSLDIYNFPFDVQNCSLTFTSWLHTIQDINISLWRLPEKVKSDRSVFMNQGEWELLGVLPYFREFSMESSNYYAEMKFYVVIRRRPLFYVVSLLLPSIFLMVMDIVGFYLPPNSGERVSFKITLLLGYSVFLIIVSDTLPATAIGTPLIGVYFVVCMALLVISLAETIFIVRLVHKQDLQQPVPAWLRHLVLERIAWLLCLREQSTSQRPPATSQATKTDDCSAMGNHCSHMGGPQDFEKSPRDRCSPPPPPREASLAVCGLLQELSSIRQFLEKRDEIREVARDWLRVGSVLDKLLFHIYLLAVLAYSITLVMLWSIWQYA
Method in brief: as §1

**Q.** For `CN1CCc2cc3c(cc2[C@H]1[C@@H]1OC(=O)c2c1ccc1c2OCO1)OCO3` [Bicuculline, bicuculline, reference compound], which “effect on eIPSCs” value ([1]; bicuculline 10 μM, Vh 0 mV) is on record?
**A.** Its value is “complete inhibition”.

**Q.** What does the source list for `O=C1CN=C(c2ccccc2)c2cc(/N=N/c3ccc(S(=O)(=O)O)cc3)ccc2N1` [Azo‐NZ1, (E)‐4‐((2‐oxo‐5‐phenyl‐2,3‐dihydro‐1H‐benzo[e][1,4]diazepin‐7‐yl)diazenyl)benzenesulfonic acid]?
**A.** IC50 [2]: 67 ± 5 µM; decrease of currents induced by GABA (ramp protocol) ([2]; +60 mV): 76 ± 5%; decrease of currents induced by GABA (ramp protocol) ([2]; −60 mV): 40 ± 4%; effect at saturating GABA compared with 5 μM GABA ([2]; 50 μM Azo-NZ1 co-applied with 300 μM GABA, Vhold −30 mV): even stronger inhibitory effect; decrease of amplitude of GABA-induced currents ([2]; +30 mV): 78%; decrease of amplitude of GABA-induced currents ([2]; −30 mV): 51%; effect on GABA-induced currents ([2]; Azo-NZ1 0.5–1 μM, 5 μM GABA): did not produce effect; effect on receptor activity [3]: did not alter the activity; IC50 [4]: 128 ± 25 µM; effect on GABA-induced currents [5]: inhibited currents; UV effect ([6]; UV illumination in presence of Azo-NZ1): virtually absent; decrease of current amplitude ([6]; upon application of Azo-NZ1, n = 5): 14 ± 2%; current amplitude reduced to ([7]; UV illumination): 73 ± 2%; current amplitude reduced to ([7]; visible light (trans), n = 4): 86 ± 3%; current amplitude under UV illumination ([8]; UV illumination): 95 ± 7%; current amplitude decreased to ([8]; visible light): 23 ± 3%; interaction with 5‐HT3A receptors [9]: did not interact in a specific manner; suppression of eIPSCs amplitude to ([1]; 100 μM Azo-NZ1, blue light, Vh 0 mV): 58.6 ± 3.3%; suppression of eIPSCs amplitude to ([1]; 200 μM Azo-NZ1, blue light, Vh 0 mV): 25.2 ± 6.0%; amplitude of eIPSCs ([1]; single neuron, 100 μM Azo-NZ1, Vh 0 mV, control aCSF 156.9 ± 4.5 pA): 100.6 ± 3.2 pA

**Q.** Which “effect on GABA-induced current amplitude” value ([2]; diazepam 10 μM co-applied with non-saturating GABA (5 μM), Vh −30 mV) does the source give for `CN1C(=O)CN=C(c2ccccc2)c2cc(Cl)ccc21` [Diazepam, diazepam, reference compound] here?
**A.** The value was “increase in the current amplitude”.
